Measured values collected from several papers.
Compare with care: the assays were run in different laboratories.

CC(C)NCC(O)COc1cccc2ccccc12 (stereo not shown) — efflux ratio (Caco-2; 10 µM, 2 h, pH 7.4): 0.7
O=c1c2cc(Cl)c(CO)cc2[nH]c(=S)n1Cc1cccnc1 — efflux ratio (Caco-2; 10 µM, 90 min, pH 7.4): ~2
CC(C)CC(=O)OC[C@H]1O[C@@](C#N)(c2ccc3c(N)ncnn23)[C@H](O)[C@@H]1O — NOAEL (general toxicity; beagle dog; oral, multiple doses): 100 mg/kg/day
COc1cc(C(=O)c2nc(-c3cccc4[nH]ccc34)c[nH]2)cc(OC)c1OC — Tmax (male CD-1 mouse, plasma; intraperitoneal, 15 mg/kg): 8.4 min
N=C(N)NCCC[C@H](NC(=O)[C@H](Cc1ccccc1)NC(=O)[C@H](CCC(N)=O)NC(=O)OCc1ccccc1)C(=O)c1nccs1 — Tmax (female C57BL/6 mouse, plasma; intravenous, 5 mg/kg): 5 min
C[C@H]1O[C@@H](O[C@H]2[C@@H](O)C[C@H](O[C@H]3[C@@H](O)C[C@H](O[C@H]4CC[C@@]5(C)[C@H](CC[C@@H]6[C@@H]5C[C@@H](O)[C@]5(C)[C@@H](C7=CC(=O)OC7)CC[C@]65O)C4)O[C@@H]3C)O[C@@H]2C)C[C@H](O)[C@@H]1O — efflux ratio (Caco-2; 10 µM, 2 h, pH 7.4): 8.9
CCOC(=O)c1c(NC(=O)CNC(C)C)sc2c1CCCCC2 — Tmax (male mouse, brain; intraperitoneal, 100 mg/kg, single dose): 30 min
Cc1[nH]c(C)c(S(=O)(=O)Nc2ccc(S(F)(F)(F)(F)F)cc2)c1C(=O)N1CCC(F)(F)C1 — Tmax (mouse, brain; intraperitoneal, 40 mg/kg): 120 min
O=c1c2cc(Cl)c(CO)cc2[nH]c(=S)n1Cc1cncnc1 — efflux ratio (Caco-2; 10 µM, 90 min, pH 7.4): ~2
CC(=O)c1c(C)c2cnc(Nc3ccc(C4CCN(CCS(C)(=O)=O)CC4)cn3)nc2n(C2CCCC2)c1=O — efflux ratio (Caco-2; 10 µM): 0.96
